Measurements reported in ChEMBL document CHEMBL3046475, “Inhibition of tobacco bacterial wilt with sulfone derivatives containing an 1,3,4-oxadiazole moiety” (J Agric Food Chem, 2012).
Values after ≈ are worked out from the molar mass of the structure shown.

Experiments:
[1] = tested on: Ralstonia solanacearum; assay: Antibacterial activity against Ralstonia solanacearum assessed as growth inhibition at 200 ug/ml by turbidometer test (beneficial crop tobacco plant); assay type: functional
[2] = tested on: Ralstonia solanacearum; assay: Antibacterial activity against Ralstonia solanacearum assessed as growth inhibition at 500 ug/ml by turbidometer test (beneficial crop tobacco plant); assay type: functional
[3] = tested on: Ralstonia solanacearum; assay: Antibacterial activity against Ralstonia solanacearum assessed as growth inhibition by turbidometer test (beneficial crop tobacco plant); assay type: functional, organism-based
[4] = tested on: Ralstonia solanacearum; assay: Antibacterial activity against Ralstonia solanacearum in tobacco plant assessed as disease index at 500 ug/ml measured after 21 days of spraying under green house conditions; assay type: functional
How it was run: (§1)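 Tobacco seedlings were raised by floating cultivation at 25 °C for 30 d, then transplanted at about the three-leaf stage into pots of 500 g soil, one plant per pot. Plants were sprayed with compound solutions. Morbidity and disease index were recorded per a standard disease investigation and classification protocol at 7, 14 and 21 d, with blank and negative controls.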

[5] = tested on: Ralstonia solanacearum; assay: Antibacterial activity against Ralstonia solanacearum in tobacco plant assessed as plant morbidity at 500 ug/ml measured after 21 days of spraying under green house conditions; assay type: functional; how it was run: as §1
[6] = tested on: Ralstonia solanacearum; assay: Antibacterial activity against Ralstonia solanacearum in tobacco plant assessed as plant morbidity at 500 ug/ml measured after 14 days of spraying under green house conditions; assay type: functional; how it was run: as §1
[7] = tested on: Ralstonia solanacearum; assay: Antibacterial activity against Ralstonia solanacearum in tobacco plant assessed as control efficacy at 500 ug/ml measured after 21 days of spraying under green house conditions; assay type: functional; how it was run: as §1
[8] = tested on: Ralstonia solanacearum; assay: Antibacterial activity against Ralstonia solanacearum in tobacco plant assessed as control efficacy at 500 ug/ml measured after 7 days of spraying under green house conditions; assay type: functional; how it was run: as §1
[9] = tested on: Ralstonia solanacearum; assay: Antibacterial activity against Ralstonia solanacearum in tobacco plant assessed as disease index at 500 ug/ml measured after 14 days of spraying under green house conditions; assay type: functional; how it was run: as §1
[10] = tested on: Ralstonia solanacearum; assay: Antibacterial activity against Ralstonia solanacearum in tobacco plant assessed as plant morbidity at 500 ug/ml measured after 7 days of spraying under green house conditions; assay type: functional; how it was run: as §1
[11] = tested on: Ralstonia solanacearum; assay: Antibacterial activity against Ralstonia solanacearum in tobacco plant assessed as control efficacy at 500 ug/ml measured after 14 days of spraying under green house conditions; assay type: functional; how it was run: as §1
[12] = tested on: Ralstonia solanacearum; assay: Antibacterial activity against Ralstonia solanacearum in tobacco plant assessed as disease index at 500 ug/ml measured after 7 days of spraying under green house conditions; assay type: functional; how it was run: as §1
[13] = tested on: Ralstonia solanacearum; assay: Antibacterial activity against Ralstonia solanacearum in tobacco field assessed as inhibition of disease at 540 g/ha measured after 14 days of spraying; assay type: functional, organism-based
How it was run: (§2)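 Field trial with foliar spraying, scored 7, 14 and 21 d after treatment. Disease index = (4W + 3X + 2Y + Y)/4A from the plant disease classification sums. Inhibition % = (CK − PT1)/CK × 100, where CK is an untreated blank field. Statistics by ANOVA.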

[14] = tested on: Ralstonia solanacearum; assay: Antibacterial activity against Ralstonia solanacearum in tobacco field assessed as inhibition of disease at 540 g/ha measured after 21 days of spraying; assay type: functional, organism-based; how it was run: as §2
[15] = tested on: Ralstonia solanacearum; assay: Antibacterial activity against Ralstonia solanacearum in tobacco field assessed as inhibition of disease at 540 g/ha measured after 7 days of spraying; assay type: functional, organism-based; how it was run: as §2
[16] = tested on: Ralstonia solanacearum; assay: Antibacterial activity against Ralstonia solanacearum in tobacco field assessed as inhibition of disease at 405 g/ha measured after 21 days of spraying; assay type: functional; how it was run: as §2
[17] = tested on: Ralstonia solanacearum; assay: Antibacterial activity against Ralstonia solanacearum in tobacco field assessed as inhibition of disease at 405 g/ha measured after 7 days of spraying; assay type: functional; how it was run: as §2
[18] = tested on: Ralstonia solanacearum; assay: Antibacterial activity against Ralstonia solanacearum in tobacco field assessed as inhibition of disease at 405 g/ha measured after 14 days of spraying; assay type: functional; how it was run: as §2
[19] = Ralstonia solanacearum, read-out: EC50

CCS(=O)(=O)c1nnc(-c2ccc(OC)c(OC)c2)o1
inhibition at 200 µg/mL [1]: 2.8%
inhibition at 500 µg/mL [2]: 9.3%

COPPER HYDROXIDE [listing 1 of 2 here]
EC50 [3]: 45.9 µg/mL

CCS(=O)(=O)c1nnc(-c2ccccc2)o1
Activity [4]: 91.7%
Activity [5]: 100%
inhibition at 200 µg/mL [1]: 100%
Activity [6]: 100%
Efficacy [7]: 8.3%
Efficacy [8]: 34.6%
EC50 [3, 19]: 39.8 µg/mL (≈ 167 µM)
Activity [9]: 86.7%
inhibition at 500 µg/mL [2]: 100%
Activity [10]: 60%
Efficacy [11]: 12%
Activity [12]: 60%

COPPER HYDROXIDE [listing 2 of 2 here]
Activity [4]: 100%
Activity [5]: 100%
Activity [6]: 100%
Efficacy [7]: 0%
Efficacy [8]: 41.9%
Activity [9]: 95%
Activity [10]: 50.3%
Efficacy [11]: 3.4%
Activity [12]: 53.3%

CS(=O)(=O)c1nnc(-c2ccc(F)c(F)c2)o1
inhibition at 200 µg/mL [1]: 11.1%
inhibition at 500 µg/mL [2]: 12%

COc1ccc(-c2nnc(S(C)(=O)=O)o2)cc1OC
inhibition at 200 µg/mL [1]: 6%
inhibition at 500 µg/mL [2]: 10.1%

Saisentong
Activity [4]: 78.3%
Activity [5]: 100%
inhibition [13]: 71.1%
inhibition [1]: 100%
Activity [6]: 73.3%
Efficacy [7]: 21.7%
Efficacy [8]: 92.7%
inhibition [14]: 67.3%
Activity [9]: 40%
inhibition [2]: 100%
Activity [10]: 6.7%
Efficacy [11]: 59.3%
inhibition [15]: 61.2%
Activity [12]: 6.7%

CCS(=O)(=O)c1nnc(-c2ccc(F)c(F)c2)o1
inhibition at 200 µg/mL [1]: 46.7%
inhibition at 500 µg/mL [2]: 52%

CCS(=O)(=O)c1nnc(-c2ccc(Cl)c([N+](=O)[O-])c2)o1
inhibition at 200 µg/mL [1]: 17%
inhibition at 500 µg/mL [2]: 46%

CS(=O)(=O)c1nnc(Cc2ccc(Cl)cc2)o1
inhibition at 200 µg/mL [1]: 19.2%
inhibition at 500 µg/mL [2]: 31%

CCS(=O)(=O)c1nnc(-c2ccc(C)cc2)o1
inhibition at 200 µg/mL [1]: 15%
inhibition at 500 µg/mL [2]: 39%

CCS(=O)(=O)c1nnc(-c2ccc(F)cc2F)o1
inhibition at 200 µg/mL [1]: 92.3%
EC50 [3, 19]: 60.3 µg/mL (≈ 220 µM)
inhibition at 500 µg/mL [2]: 100%

CCS(=O)(=O)c1nnc(Cc2ccc(Cl)cc2)o1
inhibition at 200 µg/mL [1]: 18.7%
inhibition at 500 µg/mL [2]: 31.4%

CCS(=O)(=O)c1nnc(-c2ccc(F)cc2)o1
Activity [4]: 61.7%
Activity [5]: 100%
inhibition at 200 µg/mL [1]: 100%
Activity [6]: 60%
Efficacy [7]: 38.3%
Efficacy [8]: 85.5%
EC50 [3, 19]: 32.1 µg/mL (≈ 125 µM)
inhibition (INH) [16]: 71.9%
Activity [9]: 40%
inhibition at 500 µg/mL [2]: 100%
Activity [10]: 13.3%
Efficacy [11]: 59.3%
inhibition (INH) [17]: 65.3%
inhibition (INH) [18]: 68.8%
Activity [12]: 13.3%

CCS(=O)(=O)c1nnc(-c2cccc(F)c2)o1
inhibition at 200 µg/mL [1]: 100%
EC50 [3, 19]: 47.9 µg/mL (≈ 187 µM)
inhibition at 500 µg/mL [2]: 100%

CS(=O)(=O)c1nnc(-c2ccc(Cl)c([N+](=O)[O-])c2)o1
inhibition at 200 µg/mL [1]: 0%
inhibition at 500 µg/mL [2]: 20.1%

CS(=O)(=O)c1nnc(-c2ccccc2Br)o1
inhibition at 200 µg/mL [1]: 9.9%
inhibition at 500 µg/mL [2]: 14.2%
